# Measured values: ChEMBL document CHEMBL4699585, “Evaluation of the Pharmacophoric Role of the O-O Bond in Synthetic Antileishmanial Compounds: Comparison between 1,2-Dioxanes and Tetrahydropyrans” (J Med Chem, 2020)
# Activity calls are given as the source filed them. The calls are words filed in the database; no cut-off is given here.
# Key:
# [1] = test system: Leishmania donovani; assay: Antileishmanial activity against sitamaquine-resistant wild type promastigote stage of Leishmania donovani MHOM/ET/67/HU3 infected in mouse macrophages assessed as reduction in parasite viability measured after 48 hrs by Giemsa staining-based assay; assay type: functional, organism-based; details: MHOM/ET/67/HU3, Macrophage
# [2] = test system: Leishmania donovani; assay: Antileishmanial activity against wild type promastigote stage of Leishmania donovani LV9 infected in mouse macrophages assessed as reduction in parasite viability measured after 48 hrs by Giemsa staining-based assay; assay type: functional, organism-based; details: LV9, 48 h
# [3] = test system: Leishmania donovani; assay: Antileishmanial activity against amastigotes stage of Leishmania donovani D10 infected in mouse RAW264.7 cells assessed as reduction in cell viability incubated from 24 to 72 hrs by Giemsa staining-based assay; assay type: functional, organism-based; details: D10, RAW264.7
# [4] = test system: Leishmania donovani; assay: Antileishmanial activity against Leishmania donovani promastigotes assessed as reduction in parasite viability in presence of […] iron chelator desferrioxamine measured after 24 hrs by microplate alamar blue assay; assay type: functional, organism-based
# Outline: (§1)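 L. donovani promastigotes (MHOM/NP/02/BPK282/0cl4, late log/stationary phase) seeded at 10^6 cells/mL in complete HOMEM, preincubated 24 h at 26 °C with desferrioxamine at four nontoxic doses (1:2 dilutions). Compounds added over a range spanning each one's IC50. Viability read by alamarBlue absorbance at 550/630 nm. FIC values plotted as isobolograms. Duplicates.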
# [5] = test system: Leishmania donovani; assay: Additive antileishmanial activity against Leishmania donovani promastigotes measured after 24 hrs in presence of iron chelator desferrioxamine by microplate alamar blue assay; assay type: functional, organism-based; outline: as §1
# [6] = test system: Leishmania donovani; assay: Antileishmanial activity against Leishmania donovani promastigotes assessed as reduction in parasite viability in presence of 25 uM iron chelator desferrioxamine measured after 24 hrs by microplate alamar blue assay; assay type: functional, organism-based; outline: as §1
# [7] = test system: Leishmania donovani; assay: Antileishmanial activity against Leishmania donovani promastigotes assessed as reduction in parasite viability in presence of 50 uM iron chelator desferrioxamine measured after 24 hrs by microplate alamar blue assay; assay type: functional, organism-based; outline: as §1
# [8] = test system: Leishmania donovani; assay: Induction of ROS generation in Leishmania donovani promastigotes assessed as increase in intracellular ROS level at IC50 measured up to 60 mins by H2DCFDA probe based fluorimetry analysis; assay type: functional, organism-based; details: time min <=60
# [9] = test system: Leishmania donovani; assay: Antileishmanial activity against Leishmania donovani promastigotes assessed as reduction in parasite viability in presence of 100 uM iron chelator desferrioxamine measured after 24 hrs by microplate alamar blue assay; assay type: functional, organism-based; outline: as §1
# [10] = test system: Leishmania donovani; assay: Induction of ROS generation in Leishmania donovani promastigotes assessed as increase in intracellular ROS level at IC50 measured after 24 hrs by H2DCFDA probe based fluorimetry analysis; assay type: functional, organism-based
# [11] = Drug localization in Leishmania donovani MHOM/NP/O2/BPK282/0cl4 promastigote at IC50 […] by TO-PRO-3 dye based confocal microscopy analysis; assay type: ADME
# [12] = Drug localization in kinetoplast of Leishmania donovani MHOM/NP/O2/BPK282/0cl4 promastigote at IC50 incubated for 40 to 45 mins by TO-PRO-3 staining based confocal microscopy analysis; assay type: ADME, subcellular; details: time 40-45 min
# [13] = Drug localization in cytoplasm of Leishmania donovani MHOM/NP/O2/BPK282/0cl4 promastigote at IC50 incubated for 40 to 45 mins by TO-PRO-3 dye based confocal microscopy analysis; assay type: ADME, subcellular; details: time 40-45 min
# [14] = Drug localization in nucleus of Leishmania donovani MHOM/NP/O2/BPK282/0cl4 promastigote at IC50 incubated for 40 to 45 mins by TO-PRO-3 staining based confocal microscopy analysis; assay type: ADME, subcellular; details: time 40-45 min
# [15] = test system: Leishmania donovani; assay: Antileishmanial activity against HePC-resistant wild type promastigote stage of Leishmania donovani MHOM/ET/67/HU3 infected in mouse macrophages assessed as reduction in parasite viability measured after 48 hrs by Giemsa staining-based assay; details: MHOM/ET/67/HU3, Macrophage
# [16] = test system: Leishmania donovani; assay: Induction of ROS generation in Leishmania donovani promastigotes at 22 uM measured after 24 hrs by H2DCFDA probe based fluorimetry analysis; assay type: functional, organism-based
# Outline: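 Late log/stationary L. donovani promastigotes seeded at 10^6 cells mL–1 in HOMEM with 20% FBS and treated 24 h at 26 °C; untreated cells served as negative control. Cells were washed in PBS (pH 7.4), loaded with 10 μM H2DCFDA and kept 35 min in the dark at 26 °C. DCF fluorescence read at ex 488/em 530 nm over 1–60 min. Three independent experiments, each in triplicate.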
# [17] = test system: Leishmania donovani; assay: Antileishmanial activity against Leishmania donovani MHOM/MA(BE)/67/ITMAP263 promastigotes infected in primary mouse peritoneal macrophage assessed as reduction in parasite viability measured after 4 days by Giemsa staining-based assay; assay type: functional, organism-based; details: MHOM/MA(BE)/67/ITMAP263, Peritoneal macrophage, 96 h
smiles,measurement,setting,value
C=CCO[C@@]1(C(F)(F)F)O[C@@H]2C[C@@]3(C)C[C@H]4[C@H](C)CC[C@@H]([C@H]1C)[C@@]24OO3,IC50,[1],1.6 µM
same,IC50,[2],6.3 µM
OCCCCCCC1CCOOC2(CCCCCCCCCCC2)OOC1 (configuration not stated),IC50,[3],6.7 µM
COc1ccc(N[C@@]2(C(F)(F)F)O[C@@H]3C[C@@]4(C)C[C@H]5[C@H](C)CC[C@@H]([C@H]2C)[C@@]35OO4)cc1,IC50,[1],0.38 µM
same,IC50,[2],1.5 µM
CCCCC1(CCCC)CO[C@@](C)(OC)[C@@H](CNCCCn2ccnc2)C1 (racemic),IC50,[4],5.4 µM
same,Activity,[5],Active
same,IC50,[6],5.3 µM
same,IC50,[7],5.6 µM
same,Activity,[8],Active
same,IC50,[9],4.6 µM
same,Activity,[10],Active
CCCCC1(CCCC)CO[C@@](C)(OC)[C@@H](CNCCCCNc2c3ccc(Cl)cc3nc3ccc(OC)cc23)C1 (racemic),Drug uptake,[11],Active
CCCCC1(CCCC)C[C@H](CNCCCCNc2ccc([N+](=O)[O-])c3nonc23)[C@](C)(OC)OO1 (racemic),Drug uptake,[12],Active
same,Drug uptake,[13],Active
same,Drug uptake,[14],Not Active
CCCCC1(CCCC)C[C@H](CNCCCn2ccnc2)[C@](C)(OC)OO1 (racemic),IC50,[4],6.6 µM
same,Activity,[5],Active
same,IC50,[6],8.9 µM
same,IC50,[7],9.3 µM
same,Activity,[8],Active
same,IC50,[9],6.5 µM
same,Activity,[10],Active
CCCCCCCCCCCCCCCCOP(=O)([O-])OCC[N+](C)(C)C [MILTEFOSINE],IC50,[1],1.9 µM
same,IC50,[15],68.1 µM
same,Activity,[16],Active
NC[C@@H]1O[C@H](O[C@H]2[C@@H](O)[C@H](O[C@@H]3[C@@H](O)[C@H](N)C[C@H](N)[C@H]3O[C@H]3O[C@H](CO)[C@@H](O)[C@H](O)[C@H]3N)O[C@@H]2CO)[C@H](N)[C@@H](O)[C@@H]1O [PAROMOMYCIN],IC50,[17],19.7 µM
